Source: PubChem
L major viab = Leishmania major promastigote growth inhibition, primary screen; Leishmania major promastigotes, resazurin fluorescence viability; inhibition, % at 10 µM; 200,000 compounds, 9% hits; in the data active = inhibition above about 50%;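 note: promastigotes grown with compound for 44 hours at 28 °C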
HCT116 PTEN-null = growth suppression of PTEN-null HCT116, primary screen, cell-based, CellTiter-Glo; HCT116 PTEN-null viability, 60 h; stronger effect = lower value; viability, % at 10 µM; AID 827, 2007; 140,000 compounds, 1.2% hits;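 active = viability at or below a set limit, 4 SD under the median of all tested compounds, cut at about 3.7% in these data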;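 note: PTEN knockout HCT116 line with beta catenin targeted HCT116 as companion control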
HCT116 bCat-KO = primary screen for growth suppressors in beta-catenin knockout HCT116 cells (colon tumor, human) | HCT116 beta-catenin knockout viability, CellTiter-Glo, 60 h; stronger effect = lower value | viability, % at 10 µM | 140,000 compounds, 1.5% hits;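 active = viability at or under a set limit, the compound median less 4 SD, cut at about 6% in these data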;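 note: 0% = Hyamine 1622 control at 20 µM and 100% = untreated cell control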
Autophagy HCS = autophagy modulators in MEF cells, primary screen, imaging, high-content, MEF GFP-LC3 | MEF GFP-LC3 puncta imaging; test concentration mostly 10 µM | calls only at 10 µM (by protocol) | 190,000 compounds, 0.98% hits | AID 463193, 2010;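 active = percentage of spot-positive cells more than 3 SD above its plate mean, without a fluorescence outlier flag or 80% toxicity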;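 note: spot-positive cell cutoff set from DMSO-treated cells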
Dynein transport = inhibitors of GR-EGFP nuclear translocation, primary screen, dynein cargo transport inhibitor project, imaging, high-content, 3617.4 mouse cells | 220,000 compounds, 0.47% hits | z-score, hits read low | test concentration mostly 20 µM; stimulated with dexamethasone, 1 µM; stronger effect = lower value;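 active = plate z-score of nuclear minus cytoplasmic receptor signal below a set negative limit, without overly bright fluorescence or cell loss, cut at about -3.5 in these data, passing the limit was not always enough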;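 note: z-score of nuclear minus cytoplasmic ring GR-EGFP intensity difference per well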
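medium = tetracycline-free induction medium containing charcoal-stripped FBS | probe or stimulus = dexamethasone, 1.0 µM final | timing = 48 h induction, then 1 h compound, then 30 min agonist, 37 °C | detection = automated 10x imaging of fixed Hoechst-stained cells | read-out basis = nuclear versus cytoplasmic GR-EGFP signal, averaged per well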
An asterisk follows results filed as active; i = inactive; / = no result given; + = active, no number. Only some compounds are listed: those with a hit (about 9.2% of all), similar ones and a draw of the others.

SMILES	L major viab	HCT116 PTEN-null	HCT116 bCat-KO	Autophagy HCS	Dynein transport
NC(=S)N/N=C\c1c2ccccc2cc2ccccc12	15	50	54	i	-2.7
Cc1ccc(S(=O)(=O)N(C)c2ccc(OCC(=O)Nc3nc4ccccc4s3)cc2)cc1	98*	31	27	i	-0.68
CC(CN1C(C)CCCC1C)OC(=O)c1ccc(Cl)cc1 (stereo not given)	3	/	/	i	-0.64
CCCCN(CCCC)C(=O)CSc1nnc2n(C)c(=O)c3c4c(sc3n12)CCCC4	39	78	80	i	0.5
COc1ccc(/C=N/NC(=O)c2cc(C34CC5CC(CC(C5)C3)C4)[nH]n2)cc1O	90*	105	98	i	-0.3
C=CCOc1ccc(C2N3CC4(CC)CN2CC(CC)(C3)C4=O)cc1 (stereo not given)	-5	82	87	i	-0.19
CCOc1ccccc1NS(=O)(=O)c1cn(C)nc1C	-8	/	/	i	1.6
Cc1cc(/C=C(/C#N)c2nc3ccccc3[nH]2)c(C)n1-c1cc(C(=O)O)cc(C(=O)O)c1	-5	/	/	i	-0.76
COc1ccc(OC)c(-n2c(SCC(N)=O)nnc2-c2c[nH]c3ccccc23)c1	-4	107	98	i	-1.1
COc1ccc(CN2CCCC(C(=O)c3cccc(C(F)(F)F)c3)C2)cc1O (stereo not given)	84*	/	/	i	-0.08
C(=C\c1ccccc1)/C=N/Nc1nc2ccccc2[nH]1	37	17	18	i	-0.81
O=C1C2C3CCC(C3NCc3ccccc3)C2C(=O)N1Cc1ccccc1 (stereo not given)	60*	71	78	i	-0.74
COc1ccc(NC(=O)C23CC4CC(C2)CC(n2cnc(Br)n2)(C4)C3)cc1OC	-3	91	98	i	1.9
COc1ccc(NS(=O)(=O)c2ccc(NC(=O)c3ccc(N(C)S(C)(=O)=O)cc3)cc2)c(OC)c1	54*	66	71	i	-0.26
CCCCCNC(=O)c1cc(S(=O)(=O)N2CCCC2)ccc1F	-4	93	93	i	0.12
CCN1CCN(S(=O)(=O)c2cc(C(=O)O)ccc2Cl)CC1	/	/	/	/	1.1
COc1cc(/C=C/C(=O)Nc2cc(C(F)(F)F)ccc2Cl)cc(OC)c1OC	67*	78	85	i	0.33
COc1ccccc1OCCn1cc(/C=C(\C#N)C(=O)NCc2cccs2)c2ccccc21	94*	83	87	i	-0.67
COc1ccc(Cn2nnnc2C(C(C)C)N(Cc2ccco2)Cc2cccs2)cc1 (stereo not given)	77*	60	65	i	-0.15
Cc1ccc(CNC(=O)C(Cc2ccccc2)NS(=O)(=O)c2cccs2)cc1 (stereo not given)	59*	87	87	i	1.5
C/C(=N\N=C(/N)SC1CC(=O)N(c2ccc(Br)cc2)C1=O)c1cccs1 (stereo not given)	100*	89	81	i	-0.86
CCOC(=O)c1cnc(-n2nc(C)cc2C)nc1NC	1	87	79	i	-0.59
O=C(NNc1nc(Nc2ccccc2)nc(N2CCOCC2)n1)Nc1ccc(Cl)cc1	8	/	/	i	-0.98
Cc1cc(C)n(CC(O)CN(c2ccccc2)S(=O)(=O)c2ccccc2)n1 (stereo not given)	0	106	106	i	-0.28
O=C(Cc1c(Sc2ccccc2)c2ccccc2n1Cc1ccccc1)NCCO	58*	61	68	i	1.4
SMILES	L major viab	HCT116 PTEN-null	HCT116 bCat-KO	Autophagy HCS	Dynein transport
Cc1ccccc1-c1nn(-c2ccc(F)cc2F)cc1CNCCN(C)C	74*	/	/	i	0.25
CCN(Cc1ccncc1)C(=O)CC1C(=O)NCCN1Cc1ccc(F)c(F)c1 (stereo not given)	0	/	/	i	0.37
CCn1nnc(NC(=O)c2ccc([N+](=O)[O-])o2)n1	93*	/	/	i	-0.63
CSc1ccc(CNc2ccccc2)cc1	100*	101	101	i	-0.37
COc1cccc(/C=C/C(=O)Nc2ccc3c(c2)OCCO3)c1OC	22	/	/	+	0.035
COC(=O)[C@H](Cc1c[nH]c2ccccc12)NC(=O)Nc1ccccc1OC	/	/	/	/	0.12
O=C(Cc1cccs1)Nc1cccc(-c2nc3cc4ccccc4cc3[nH]2)c1	50	7	8	i	1.4
COc1cc(NS(=O)(=O)c2ccc(NC(=S)NC(=O)c3cccs3)cc2)nc(OC)n1	33	103	96	i	-0.16
CCOC(=O)c1c(C2CC2)csc1NC(=O)COC(=O)c1cc(OC)c(OC)cc1[N+](=O)[O-]	91*	90	82	i	0.81
CC1CCN(CCC(=O)N/N=C/c2ccc([N+](=O)[O-])cc2)CC1	81*	/	/	i	0.24
COCCNc1c(-c2ccc(OC)cc2)nc2ccc(Cl)cn12	76*	/	/	i	0.52
Cc1ccc(C(=O)N/C(=C/c2ccc(-c3cccc([N+](=O)[O-])c3)o2)C(=O)NC(C)(C)C)cc1	82*	72	87	i	1.2
Cc1sc2ncnc(NCCCn3ccnc3)c2c1C	55*	101	104	i	-0.32
COc1cc(C(=O)c2nccc3cc(OC)c(OC)cc23)c([N+](=O)[O-])cc1OC	5	/	/	i	0.8
Cc1ccc(C2=NN3C(C2)c2ccccc2OC32C(=O)Nc3ccccc32)cc1 (stereo not given)	100*	44	33	i	-0.63
Cc1ccc(C)c(NC(=O)CSc2ccc(-c3ccco3)nn2)c1	55*	96	94	i	-0.9
CC1=C2C3OC(=O)C(C)[C@@H]3CC[C@](C)(O)C2C2C3C4C5(C12)[C@H]1OC(=O)[C@@H](C)C1CC[C@]4(C)O[C@]5(C)[C@@H]3O (stereo not given in full)	-5	92	89	i	-0.6
CC(=O)/C(N=Nc1ccc(-n2ccc(C(F)(F)F)n2)cc1)=C(\C)O	/	/	/	/	-0.2
COc1ccc([N+](=O)[O-])cc1N(CC(O)CN(C)C)S(=O)(=O)c1ccc(C)cc1 (stereo not given)	-5	/	/	i	-0.58
C[C@@H]1NC(=O)c2cc([N+](=O)[O-])cc(I)c2OCC[C@@H](C(=O)NC(CC(=O)O)C(N)=O)NC(=O)[C@H](CC(N)=O)NC1=O (stereo not given in full)	-4	102	100	i	0.28
CC1=CC(=O)C=C(C)C1=NOC(=O)/C=C\c1ccccc1	53*	10	9	i	-2.2
CCOc1ccc2nc(NCCNC(=O)Nc3ccccc3)c(C#N)cc2c1	9	88	95	i	-0.77
CNCc1ccccc1Sc1cccc(O)c1	-8	102	91	i	-0.22
Cc1ccc(CC2(O)CC(C)N(C)CC2C)c(C)c1 (stereo not given)	69*	110	102	i	-0.26
CCCCCCC1(C)NC(=S)N(c2ccccc2)N1 (stereo not given)	51*	/	/	i	-1.1
C/C(=N\OCC(=O)Nc1ccc(F)c(F)c1F)c1cc2ccccc2o1	-6	97	95	i	-0.31
COc1ccc(NS(=O)(=O)c2ccc(N3CCCC3)c(NC(=S)Nc3ccc(SC(F)F)cc3)c2)cc1	87*	65	66	i	0.15
Cc1nn(-c2ccccc2)c(Cl)c1C1C(C#N)=C(N)Oc2n[nH]c(C)c21 (stereo not given)	39	15	17	i	-0.66
c1ccc(CC(Nc2ccccn2)c2ccccc2)cc1 (stereo not given)	43	/	/	i	2
